Assay results taken from ChEMBL document CHEMBL1157249, “Alpha-glucosidase inhibitory anthranols, kenganthranols A-C, from the stem bark of Harungana madagascariensis” (J Nat Prod, 2006).
Active and inactive are the calls of the source. No cut-off for these calls is given here.

How the values were obtained:
[1] = (§1) Inhibition of Saccharomyces sp. alpha glucosidase by spectrophotometry
Outline: (§2)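 Yeast (Saccharomyces sp.) α-glucosidase, 250 units/mL, in 50 mM sodium phosphate buffer with 100 mM NaCl, pH 6.9, 37 °C; substrate […] p-nitrophenyl α-D-glucopyranoside. Hydrolysis followed continuously as absorbance increase at 400 nm. 1-Deoxynojirimycin (0.425 mM) and acarbose (0.78 mM) served as positive controls. Modified literature method.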

Saccharomyces [2] = experiment: as §1; outline: as §2
Saccharomyces [3] = experiment: Inhibition of Saccharomyces sp. alpha glucosidase at 800 uM by spectrophotometry

IC50 [1] [µM]	Activity (Saccharomyces [2])	Activity (Saccharomyces [3])	Structure (SMILES)
12	Dose-dependent effect		CC(C)=CCc1c(C)c(CC=C(C)C)c2c(c1O)C(=O)c1c(O)cc(O)c(CC=C(C)C)c1C2 [HARUNGANOL B]
		inactive	COc1cc2c(c(O)c1CC(=O)C(C)C)C(=O)c1c(O)cc(C)cc1C2=O
		inactive	COc1cc2c(c(O)c1/C=C/C(C)C)C(=O)c1c(O)cc(C)cc1C2=O
6.3	Dose-dependent effect		CC(C)=CCc1c(O)c(CC=C(C)C)c2c(c1O)C(=O)c1c(O)cc(C)c(CC=C(C)C)c1C2O (stereo not given) [KENGANTHRANOL B]

The next lines start with the compound.

Structure (SMILES)	IC50 [1] [µM]	Activity (Saccharomyces [2])	Activity (Saccharomyces [3])
COC1c2c(CC=C(C)C)c(C)cc(O)c2C(=O)c2c(O)cc3c(c21)CC(C(C)(C)O)O3 (stereo not given) [KENGANTHRANOL C]	21.9	Dose-dependent effect	
O=c1c2cc(O)ccc2oc2cccc(O)c12			inactive
CC(C)=CCc1c(C)cc(O)c2c(O)c3c(cc12)C(CC=C(C)C)(CC=C(C)C)C(O)=CC3=O [HARUNGANIN]	6	Dose-dependent effect	
C[C@H]1O[C@H](O[C@H]2[C@H](O)[C@@H](O)[C@@H](O[C@H]3[C@H](O)[C@@H](O)C(O)O[C@@H]3CO)O[C@@H]2CO)[C@H](O)[C@@H](O)[C@@H]1N[C@H]1C=C(CO)C(O)[C@H](O)[C@H]1O (single isomer, unassigned) [ACARBOSE]	780		
OC[C@H]1NC[C@H](O)[C@@H](O)[C@@H]1O [DUVOGLUSTAT]	426		
COc1cc(O)c2c(c1)C(=O)c1cc(C)cc(O)c1C2=O [PHYSCION]	192	Dose-dependent effect	
